Our source for the MIC and GI50 values is ChEMBL document CHEMBL1806381, “Unprecedented C-2 arylation of indole with diazonium salts: Syntheses of 2,3-disubstituted indoles and their antimicrobial activity” (Bioorg Med Chem Lett, 2011).

For data set [1], the system named is Enterococcus faecalis. Description: Antimicrobial activity against low-level vancomycin-resistant Enterococcus faecalis ATCC 51299 assessed as growth inhibition after 18 hrs by MTT assay. Type of data set: functional. The following applies: ATCC 51299, 18 h. An outline of the steps:
(§1)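 Bacterial suspensions adjusted to ~5×10^5 CFU/mL, treated with compounds in 2-fold serial dilutions, incubated per ATCC recommendations for 18 h. Viability read by MTT method, used because the compounds are coloured.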
A general note: Tetrazolium assays rely on reduction of a dye to a coloured formazan, in cell work by metabolically active cells.

In data set [2] the test system is Candida albicans. Description: Antimicrobial activity against Candida albicans ATCC 26555 assessed as growth inhibition after 18 hrs by MTT assay. Type of data set: functional. The following applies: ATCC 26555, 18 h.
In data set [3] the test system is Acinetobacter baumannii. Description: Antimicrobial activity against Acinetobacter baumannii ATCC 15151 assessed as growth inhibition after 18 hrs by MTT assay. Type of data set: functional. The following applies: ATCC 15151, 18 h. The method, boiled down: (§2)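 Bacterial suspensions were adjusted to about 5×10^5 CFU/mL and treated with compounds in 2-fold serial dilutions. They were incubated for 18 h as ATCC recommends. Viability was read by MTT because the compounds are coloured.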

In data set [4] the test system is Pseudomonas aeruginosa. Description: Antimicrobial activity against Pseudomonas aeruginosa ATCC 27853 assessed as growth inhibition after 18 hrs by MTT assay. Format: functional. The following applies: ATCC 27853, 18 h. An outline of the steps:
as §2

The subject of data set [5] is Staphylococcus aureus. Description: Antimicrobial activity against methicillin-susceptible Staphylococcus aureus ATCC 29213 assessed as growth inhibition after 18 hrs by MTT assay. Type of data set: functional. The conditions noted are these: ATCC 29213, 18 h. The method, boiled down: as §2
Data set [6] is described as follows: Antiproliferative activity against human HeLa cells after 72 hrs by MTT assay. Format: cell-based.
Data set [7] relates to Staphylococcus aureus. Description: Antimicrobial activity against methicillin-resistant Staphylococcus aureus BAA-44 assessed as growth inhibition after 18 hrs by MTT assay. Type of data set: functional. The following applies: BAA-44, 18 h. An outline of the steps:
as §1

In brackets after ≈: the same amount, converted by molar mass. Bounds are passed on as bounds.

As usually defined, the MIC is the least concentration at which growth counts as inhibited. What is called GI50 is the concentration that inhibits growth by half. Read a low GI50 as greater sensitivity of the cells. Turning to `Clc1ccc(Oc2c(-c3ccc(Cl)cc3)[nH]c3ccc(Cl)cc23)cc1`, the MIC is 12.5 µM (≈ 4.86 µg/mL) in data set [1]; over 100 µM in data set [2]; over 100 µM in data set [3]; over 100 µM in data set [4]; 1.6 µM (≈ 0.622 µg/mL) in data set [5]; 0.6 µM (≈ 0.233 µg/mL) in data set [7]. In data set [6], this molecule showed a GI50 at 72 h of 8 µM.
In the case of `Clc1ccc(Sc2c(-c3ccc(Cl)cc3)[nH]c3ccc(Cl)cc23)cc1`, the MIC in data set [1] was 6.3 µM (≈ 2.55 µg/mL); in data set [2], over 100 µM; in data set [3], over 100 µM; in data set [4], over 100 µM; in data set [5], 1.6 µM (≈ 0.648 µg/mL); in data set [7] it was 1.3 µM (≈ 0.526 µg/mL). Halving of growth in data set [6] (GI50 at 72 h) required 8 µM.
Turning to `Brc1ccc(/N=N/c2c[nH]c3ccccc23)cc1`, the MIC in data set [1] is 12.5 µM (≈ 3.75 µg/mL); in data set [2], 25 µM (≈ 7.5 µg/mL); in data set [3] it was over 100 µM; in data set [4] it was over 100 µM; in data set [5], 6.3 µM (≈ 1.89 µg/mL); in data set [7], 6.3 µM (≈ 1.89 µg/mL). For the same molecule, halving of growth in data set [6] (GI50 at 72 h) required 49 µM.
As for `Clc1ccc(Oc2c(-c3ccc(Cl)cc3)[nH]c3ccccc23)cc1`, the MIC in data set [1] was 12.5 µM (≈ 4.43 µg/mL); in data set [2], over 100 µM; in data set [3], over 100 µM; in data set [4] it was over 100 µM; in data set [5], 1.6 µM (≈ 0.567 µg/mL); in data set [7], 3.1 µM (≈ 1.1 µg/mL). In data set [6], this molecule yielded a GI50 at 72 h of 9 µM.
Regarding `Clc1ccc(Oc2c(-c3ccc(Cl)cc3)[nH]c3ccc(Br)cc23)cc1`, the MIC in data set [1] is 12.5 µM (≈ 5.41 µg/mL); in data set [2], over 100 µM; in data set [3], over 100 µM; in data set [4] it was over 100 µM; in data set [5] it was 3.1 µM (≈ 1.34 µg/mL); in data set [7] it was 3.1 µM (≈ 1.34 µg/mL). In addition, in data set [6], it took 3 µM to inhibit growth by half (GI50 at 72 h).
In the case of `COc1ccc2[nH]c(-c3ccc(Cl)cc3)c(Oc3ccc(Cl)cc3)c2c1`, the MIC in data set [1] is 25 µM (≈ 9.61 µg/mL); in data set [2] it was over 100 µM; in data set [3], over 100 µM; in data set [4], over 100 µM; in data set [5] it was 12.5 µM (≈ 4.8 µg/mL); in data set [7] it was 6.3 µM (≈ 2.42 µg/mL). Further, in data set [6], it took 24 µM to inhibit growth by half (GI50 at 72 h).
In the case of `Fc1cccc2c(Oc3ccc(Cl)cc3)c(-c3ccc(Cl)cc3)[nH]c12`, the MIC was 3.1 µM (≈ 1.15 µg/mL) in data set [1]; over 100 µM in data set [2]; over 100 µM in data set [3]; over 100 µM in data set [4]; 1.6 µM (≈ 0.596 µg/mL) in data set [5]; 1.3 µM (≈ 0.484 µg/mL) in data set [7]. The molecule also came in with a GI50 at 72 h in data set [6] of 13 µM.
As for `Fc1ccc2[nH]c(-c3ccc(Cl)cc3)c(Oc3ccc(Cl)cc3)c2c1`, the MIC in data set [1] is 6.3 µM (≈ 2.35 µg/mL); in data set [2], over 100 µM; in data set [3], over 100 µM; in data set [4], over 100 µM; in data set [5], 1.6 µM (≈ 0.596 µg/mL); in data set [7], 1.6 µM (≈ 0.596 µg/mL). Halving of growth in data set [6] (GI50 at 72 h) required 13 µM.
With `Clc1ccc(Sc2c(-c3ccc(Br)cc3)[nH]c3ccccc23)cc1`, the MIC is 3.1 µM (≈ 1.29 µg/mL) in data set [1]; over 100 µM in data set [2]; over 100 µM in data set [3]; over 100 µM in data set [4]; 1.6 µM (≈ 0.664 µg/mL) in data set [5]; 3.1 µM (≈ 1.29 µg/mL) in data set [7]. This molecule came in with a GI50 at 72 h in data set [6] of 12 µM.
Take `Brc1ccc(/N=N/c2c(-c3ccc(Br)cc3)[nH]c3ccccc23)cc1`: the MIC in data set [1] is 6.3 µM (≈ 2.87 µg/mL); in data set [2], over 100 µM; in data set [3] it was over 100 µM; in data set [4] it was over 100 µM; in data set [5] it was 6.3 µM (≈ 2.87 µg/mL); in data set [7], 12.5 µM (≈ 5.69 µg/mL). Besides, the GI50 at 72 h in data set [6] is 9 µM.
For the molecule `Clc1ccc(-c2cc3[nH]c4ccccc4c3cc2-c2ccc(Cl)cc2)cc1`, the MIC in data set [1], in data set [2], in data set [3], in data set [4], in data set [5] and in data set [7] was over 100 µM each time. In data set [6], this molecule displayed a GI50 at 72 h of 16 µM.
Consider `Clc1ccc(/N=N/c2c[nH]c3ccccc23)cc1`, for which the MIC was 25 µM (≈ 6.39 µg/mL) in data set [1]; 12.5 µM (≈ 3.2 µg/mL) in data set [2]; over 100 µM in data set [3]; over 100 µM in data set [4]; 12.5 µM (≈ 3.2 µg/mL) in data set [5]; 12.5 µM (≈ 3.2 µg/mL) in data set [7]. The same molecule displayed a GI50 at 72 h in data set [6] of 23 µM.
For `Clc1ccc(-c2cc3ccccc3[nH]2)cc1`, the MIC in data set [1], in data set [2], in data set [3], in data set [4], in data set [5] and in data set [7] was over 100 µM throughout. Also, the GI50 at 72 h in data set [6] is over 100 µM.
Take `Clc1ccc(/C=C/c2[nH]c3ccccc3c2/C=C/c2ccc(Cl)cc2)cc1`: the MIC in data set [1], in data set [2], in data set [3], in data set [4], in data set [5] and in data set [7] was over 100 µM in each case. The same molecule registered a GI50 at 72 h in data set [6] of 69 µM.
As to `O=C(c1ccc(Cl)cc1)c1c(-c2ccc(Cl)cc2)[nH]c2ccccc12`, the MIC in data set [1], in data set [2], in data set [3], in data set [4], in data set [5] and in data set [7] was over 100 µM each time. In data set [6], this molecule gave a GI50 at 72 h of 19 µM.
For `CN[C@H](CC(C)C)C(=O)N[C@H]1C(=O)N[C@@H](CC(N)=O)C(=O)N[C@H]2C(=O)N[C@H]3C(=O)N[C@H](C(=O)N[C@H](C(=O)O)c4cc(O)cc(O)c4-c4cc3ccc4O)[C@H](O)c3ccc(c(Cl)c3)Oc3cc2cc(c3O[C@@H]2O[C@H](CO)[C@@H](O)[C@H](O)[C@H]2O[C@H]2C[C@](C)(N)[C@H](O)[C@H](C)O2)Oc2ccc(cc2Cl)[C@H]1O` [VANCOMYCIN], the MIC in data set [1] came out at 86.3 µM (≈ 125 µg/mL); in data set [5], 2.8 µM (≈ 4.06 µg/mL); in data set [7] it was 2.8 µM (≈ 4.06 µg/mL).
With `CC1(C)S[C@@H]2[C@H](NC(=O)Cc3ccccc3)C(=O)N2[C@H]1C(=O)O` [PENICILLIN G], the figures for the MIC in data set [1], in data set [5] and in data set [7] were 11.9 µM (≈ 3.98 µg/mL), 23.9 µM (≈ 7.99 µg/mL) and over 100 µM, respectively.
For the molecule `O=S(=O)(c1ccc(Cl)cc1)c1c(-c2ccc(Cl)cc2)[nH]c2ccccc12`, the minimal inhibitory concentration (MIC) in data set [1], in data set [2], in data set [3], in data set [4], in data set [5] and in data set [7] was over 100 µM in each case. In data set [6], it took 14 µM to inhibit growth by half (GI50 at 72 h).
Turning to `Clc1ccc(Sc2c(-c3ccc(Cl)cc3)[nH]c3ccccc23)cc1`, the MIC in data set [1] was 3.1 µM (≈ 1.15 µg/mL); in data set [2] it was over 100 µM; in data set [3] it was over 100 µM; in data set [4] it was over 100 µM; in data set [5] it was 1.6 µM (≈ 0.592 µg/mL); in data set [7], 3.1 µM (≈ 1.15 µg/mL). In data set [6], this molecule displayed a GI50 at 72 h of 6 µM.
In the case of `Clc1ccc(/N=N/c2c(-c3ccc(Br)cc3)[nH]c3ccccc23)cc1`, the MIC is 6.3 µM (≈ 2.59 µg/mL) in data set [1]; over 100 µM in data set [2]; over 100 µM in data set [3]; over 100 µM in data set [4]; 6.3 µM (≈ 2.59 µg/mL) in data set [5]; 6.3 µM (≈ 2.59 µg/mL) in data set [7]. For the same molecule, the GI50 at 72 h in data set [6] was 13 µM.
`Clc1ccc(/C=C/c2c[nH]c3ccccc23)cc1`: the MIC in data set [1] is over 100 µM; in data set [2], over 100 µM; in data set [3], over 100 µM; in data set [4], over 100 µM; in data set [5] it was 25 µM (≈ 6.34 µg/mL); in data set [7], over 100 µM. The molecule also came in with a GI50 at 72 h in data set [6] of 64 µM.
Consider `COc1ccc(/N=N/c2c(-c3ccc(OC)cc3)[nH]c3ccccc23)cc1`, for which the MIC is over 100 µM in data set [1]; over 100 µM in data set [2]; over 100 µM in data set [3]; over 100 µM in data set [4]; 3.1 µM (≈ 1.11 µg/mL) in data set [5]; 50 µM (≈ 17.9 µg/mL) in data set [7]. Further, the GI50 at 72 h in data set [6] came out at 23 µM.
